Source: PubChem
This is a sample that favours compounds with a hit; in the whole collection about 2.2% have one here.
S100A4 MyoIIA = blocks human S100A4 binding to myosin IIA peptide; P26447; S100A4/TAMRA-MyoIIA peptide fluorescence polarization; inhibition, % at 10.7 µM; 360,000 compounds, 0.14% hits; AID 652163;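 active = mean inhibition of at least 70% across replicates, with every replicate also reaching that level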
Target sequence (P26447 whole entry, looked up): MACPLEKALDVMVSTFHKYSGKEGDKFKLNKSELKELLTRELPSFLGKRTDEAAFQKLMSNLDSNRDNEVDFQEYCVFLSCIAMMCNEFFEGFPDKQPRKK
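Test system: S100A4 monomer protein. Medium: HEPES buffer with Ca2+, pH 7.2. Reagent: fluorescent myosin IIA peptide, 5 nM. Compound dosing: single-point compound testing. Timing: 5 min between mix addition and reading. Benchmarks: DMSO neutral and TFP positive wells.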
dFosB activator = activators of mouse delta FosB homodimer. activation, % at 25 µM. 340,000 compounds, 0.99% hits. purified delta FosB, TAMRA-CDK5 oligo fluorescence polarization; percent of positive-control signal above neutral wells. AID 493131;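 active = mean activation above about 17%, with every replicate also reaching it, limit read from the data, passing the limit was not always enough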
Target sequence (P13346 whole entry, looked up): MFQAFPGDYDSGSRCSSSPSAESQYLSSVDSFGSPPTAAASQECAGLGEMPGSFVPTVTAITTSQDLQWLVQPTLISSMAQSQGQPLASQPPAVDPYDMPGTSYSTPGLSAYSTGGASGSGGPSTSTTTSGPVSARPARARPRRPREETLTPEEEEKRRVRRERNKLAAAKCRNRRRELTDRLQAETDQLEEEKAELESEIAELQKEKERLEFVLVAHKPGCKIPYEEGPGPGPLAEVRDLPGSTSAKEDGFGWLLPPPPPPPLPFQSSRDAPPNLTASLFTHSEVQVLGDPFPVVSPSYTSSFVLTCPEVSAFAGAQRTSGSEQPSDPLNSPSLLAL
FGF22 binding = shifts melting point of recombinant human FGF22. Q9HCT0. recombinant FGF22 thermal shift, SYPRO orange fluorescence; percent of sucrose octasulfate shift, DMSO zero. activity (Tm shift, normalised), % at 9.99 µM. 340,000 compounds, 1.5% hits. AID 651658;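 active = mean Tm shift, scaled 0 neutral to 100 positive control, at about 1.3% or above, every replicate too, limit read from the data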
Target sequence (Q9HCT0 whole entry, looked up): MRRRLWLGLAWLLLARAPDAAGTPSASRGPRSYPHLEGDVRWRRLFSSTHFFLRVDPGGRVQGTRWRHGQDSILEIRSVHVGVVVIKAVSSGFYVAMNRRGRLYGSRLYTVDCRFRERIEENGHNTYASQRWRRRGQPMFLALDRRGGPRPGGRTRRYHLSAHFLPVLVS
F508del corr = CFTR F508del correction in bronchial cells. CFBE cells, YFP halide quenching; stimulated with forskolin plus potentiator P3; % fluorescence drop versus neutral controls. activity (quench increase), % at 7.58 µM. 350,000 compounds, 0.36% hits. AID 720511;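 active = mean added fluorescence quench of at least 8% versus neutral control, with both replicates also reaching 8%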;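 note: cells transiently co-express mutant CFTR-F508del with the halide-sensitive YFP; corrector assay measuring rescue of mutant channel to the surface after 24 h compound exposure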
The depositor's hits bear a star; ? = inconclusive; . = no result given.

SMILES | S100A4 MyoIIA | dFosB activator | FGF22 binding | F508del corr
CCCCNC(=O)CSc1nc2c(sc(=S)n2-c2cc(Cl)ccc2OC)c(=O)[nH]1 | -0.4 | 1.7 | 1.4* | -1.5
CC(NC(=O)COC(=O)c1nc(Cl)ccc1Cl)c1ccccc1 (configuration not stated) | -1.8 | 0.3 | 43.5* | 0.4
COc1ccc(NC(=O)N(C)C[C@H]2Oc3c(NC(=O)Nc4cccc5ccccc45)cccc3C(=O)N([C@H](C)CO)C[C@H]2C)cc1 | -6.3 | . | -1.2 | 1.6
Cc1ccc(S(=O)(=O)Nc2ccc3c(c2)C(=O)N([C@@H](C)CO)C[C@@H](C)[C@@H](CN(C)Cc2ccccc2)OCCCC[C@H](C)O3)cc1 | . | . | -0.3 | 2.1
N/C(CSc1ccc(Cl)cc1)=N\NC(=O)c1ccncc1 | -6.8 | 5.6 | 43.3* | 2.8
CCOc1cc(/C=C2\C(=O)N(c3ccc(C(N)=O)cc3)N=C2C)ccc1OC(=O)c1cccs1 | . | -17.9 | . | .
Oc1ccccc1Nc1nc(NCC2CCCO2)c2ccccc2n1 (configuration not stated) | . | 24.7* | . | .
CC(C)CC#Cc1cnc2c(c1)C(=O)N([C@H](C)CO)C[C@@H](C)[C@@H](CN(C)C(=O)c1cccc(F)c1)O2 | -2.4 | . | -0.2 | 1.8
O=C(NCCO)c1cccc2c1-c1ccccc1C2=O | 1.3 | -0.5 | 0.1 | 1.4
O=C(NC1CCCCCC1)c1cccc(S(=O)(=O)N2CCOCC2)c1 | 2.9 | -3.4 | -0.4 | 1.4
O=C(CN1CC(=O)Nc2ccccc21)Nc1ccc(F)c(F)c1 | -3.7 | -8.1 | 43.2* | 1.2
COC(=O)c1sccc1NC(=O)CSCCc1ccncc1 | 1.1 | -3.5 | 43.4* | -0.6
Cc1ccnc(NC(=O)CN(C)S(=O)(=O)c2cccc3nsnc23)c1 | . | -3.5 | . | .
Cc1cccc(NC(=O)CN2C(=O)N/C(=C/c3cc(C)n(C)c3C)C2=O)c1 | -2.8 | -0.3 | 43.8* | 0.8
CCOC(=O)[C@]12CCCC=C1N(Cc1ccccc1)C(=O)[C@H](CC(=O)NCc1ccc(C)o1)C2 | 3.4 | . | -0.1 | -3.3
Cc1nn(-c2ccc(F)cc2)c(Cl)c1/C=N/NC(=O)c1ccc(O)cc1 | -2.6 | -13.1 | 42.5 | -0.4
O=C(c1ccccc1F)N1CC[C@H]2[C@H](CO)Nc3ccc(-c4ccc(F)cc4)cc3[C@H]21 | 47.9 | . | 0.1 | 1.9
COc1ccc(Cl)cc1-n1c(=S)sc2c(=O)[nH]c(SCC(=O)C(C)(C)C)nc21 | -1.7 | -10.7 | 0.8 | -5.3
O=C(C1=C[C@H](C2CCCCC2)C[C@H](OCc2ccc(CO)cc2)O1)N1CCCC1 | 27.9 | . | -0.1 | -2.9
Cc1noc(C)c1S(=O)(=O)Nc1ccc2c(c1)CC(=O)N([C@H](C)CO)C[C@@H](C)[C@H](CN(C)CC1CC1)O2 | 40.7 | . | 0.0 | -1.2
COc1ccc(/C=N\NC(=O)c2ccc(Cn3cc(Br)c([N+](=O)[O-])n3)o2)c(OC)c1C | -8.5 | ? | 43.9* | 2.6
CCN1C=C(C(C)=O)C(=O)CC1 | -2.5 | -2.9 | 43.3* | -5.6
Cc1ccc(C(=O)N/N=C\C=C\c2ccccc2[N+](=O)[O-])cn1 | -3.7 | -6.9 | -0.1 | -3.5
CO[C@@H]1CN(C)C(=O)c2cc(NC(=O)Nc3c(C)noc3C)ccc2OC[C@@H](C)N(C(=O)Nc2cccc(Cl)c2)C[C@H]1C | -1.0 | . | -0.1 | 1.0
Clc1ccc(C2=NNC(=NCC3CCCO3)SC2)cc1 (configuration not stated) | 2.6 | -3.2 | 43.2* | -2.7
SMILES | S100A4 MyoIIA | dFosB activator | FGF22 binding | F508del corr
C[C@@H]1CCCCO[C@@H](CN(C)C(=O)Nc2ccc3c(c2)OCO3)[C@H](C)CN([C@@H](C)CO)C(=O)c2cc(NC(=O)c3ccncc3)ccc2O1 | -15.2 | . | -0.4 | 0.8
O=C(NCc1cccnc1)c1cc(C2CCCCN2C(=O)CCCc2ccccc2)on1 (configuration not stated) | 7.0 | . | 0.4 | 11.8*
COc1ccc(Cn2c(C)c(C)c(C#N)c2NC(=O)Nc2ccccc2)cc1 | . | -0.9 | . | .
CCOC(=O)N1CCN(C(=O)CNC(=O)Cn2cnc3ccccc3c2=O)CC1 | 4.4 | 3.0 | 43.5* | 1.3
CNc1ccc2c3c(cccc13)C(=O)N(C)C2=O | 36.4 | -25.9 | . | 20.4*
COc1ccc(OC)c(Nc2nc(NCc3ccco3)c3ccccc3n2)c1 | -14.9 | 52.6* | 0.0 | 5.0
C=CCNC(=O)CC1C(=O)NCCN1Cc1ccc(-c2ccccc2)cc1 (configuration not stated) | -1.7 | -1.1 | 43.3* | -0.1
Cc1ccc(C(=O)Nc2c(C)n(C)n(-c3ccccc3)c2=O)cc1 | -1.7 | -4.3 | 43.9* | -1.3
Cc1ccc(C(=O)c2cc(C)sc2N)cc1 | -4.5 | -1.0 | 42.9* | -4.6
CC(=O)N1CC(=O)N2[C@H](CO)[C@@H](c3ccc(-c4ccc(C#N)cc4)cc3)[C@H]2C1 | 129.1* | . | . | 1.5
Cc1ccccc1CC1(CO)CCCN(Cc2ccc(C#CC(C)(C)O)cc2)C1 (configuration not stated) | -2.6 | -9.5 | 43.4* | 0.1
CC=Cc1ccc2n(c1=O)C[C@H]1[C@H](CO)[C@@H](C(=O)NC3CCCC3)N(C(=O)C3CC3)[C@@H]21 (mixture of isomers) | . | . | . | 1.6
O=C(CN1C(=O)/C(=C/c2cccc(Br)c2)SC1=S)Nc1cccnc1 | -9.6 | -5.8 | 43.8* | -2.1
COc1ccccc1NC(=O)N[C@@H]1CC[C@@H](CCNS(=O)(=O)c2ccc(F)cc2)O[C@@H]1CO | -1.2 | . | -0.1 | 1.4
Cc1ccc(NC(=O)C(OC(=O)c2ccc(O)cc2)c2ccccc2)cc1Cl (configuration not stated) | 0.5 | -6.6 | 77.6* | -1.4
Cc1ccc(S(=O)(=O)NCCCCCC(=O)Nc2c(C)n(C)n(-c3ccccc3)c2=O)cc1 | 8.2 | -3.4 | 43.2* | -0.3
CC(C)S(=O)(=O)c1ccc(C(=O)Nc2ccc(F)cc2F)cn1 | 0.8 | -2.4 | 43.0* | -0.7
Cc1ccc(C)c(NC(=O)Cn2cnc3c(oc4ccccc43)c2=O)c1 | -1.1 | -0.5 | 44.7* | 5.3
COc1cccc(C2=Nc3cccc4cccc(c34)N2)c1 | 1.2 | 8.0 | -0.8 | -3.1
O=C(NC1CCCCC1c1ccccc1)c1ccccc1 (configuration not stated) | -5.7 | -10.7 | 43.6* | 1.1
Cc1ccc(S(=O)(=O)N(C)C[C@H]2Oc3c(NC(=O)CCCCCC(=O)Nc4ccccc4N)cccc3C(=O)N([C@@H](C)CO)C[C@H]2C)cc1 | 1.7 | . | 0.7 | -1.4
C[C@@H]1CN([C@H](C)CO)C(=O)c2cccc(NC(=O)Nc3ccc(F)cc3)c2O[C@@H]1CN(C)Cc1ccc(-c2ccccc2)cc1 | 7.1 | . | -0.3 | -1.6
